Experimental data from ChEMBL document CHEMBL1153879, “Synthesis and pharmacokinetic evaluation of novel N-acyl-cordycepin derivatives with a normal alkyl chain” (Eur J Med Chem, 2009).

Tests used:
Mus musculus [1] = assay: AUC in C57BL/6 mouse at 0.5 umol/kg, po assessed as transformed cordycepin levels; type: ADME, organism-based, Plasma; settings: in vivo, in the assay text read “500 umol/kg” for “0.5 umol/kg”
In short: (§1)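 Male C57BL/6 mice (20±2 g, 7 weeks old) received a single oral dose in 2% Tween-80 aqueous solution. Blood was extracted with MeOH or EtOAc, depending on the compound, and assayed by HPLC. Parameters were derived from the mean profiles (n=5).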

[2] = Cmax in C57BL/6 mouse at 0.5 umol/kg, po; type: ADME, organism-based; parameters: dose 0.5 umol/kg, route oral; settings: in vivo; in short: as §1
[3] = Half life in C57BL/6 mouse at 0.5 umol/kg, po; type: ADME, organism-based; settings: in vivo; in short: as §1
[4] = Tmax in C57BL/6 mouse at 0.5 umol/kg, po; type: ADME, organism-based; settings: in vivo; in short: as §1
Mus musculus [5] = assay: Cmax in C57BL/6 mouse at 500 umol/kg, po assessed as transformed cordycepin levels; settings: in vivo
[6] = AUC in C57BL/6 mouse at 0.5 umol/kg, po; type: ADME, organism-based; settings: plasma; in short: as §1
Mus musculus [7] = assay: Tmax in C57BL/6 mouse at 0.5 umol/kg, po assessed as transformed cordycepin levels; type: ADME, organism-based; settings: in vivo; in short: as §1
Mus musculus [8] = assay: Half life in C57BL/6 mouse at 500 umol/kg, po assessed as transformed cordycepin levels; settings: in vivo
Mus musculus [9] = assay: Half life in C57BL/6 mouse at 0.5 umol/kg, po assessed as transformed cordycepin levels; type: ADME, organism-based; settings: in vivo, in the assay text read “500 umol/kg” for “0.5 umol/kg”; in short: as §1

| Compound | AUC (Mus musculus [1]) | Cmax [2] | half-life [3] | Tmax [4] | Cmax (Mus musculus [5]) | AUC [6] | Tmax (Mus musculus [7]) | t1/2 (Mus musculus [8]) | t1/2 (Mus musculus [9]) |
| --- | --- | --- | --- | --- | --- | --- | --- | --- | --- |
| CCCCCCCCCCCC(=O)Nc1ncnc2c1ncn2[C@@H]1O[C@H](CO)C[C@H]1O | 69.1 µM·h | 160 µM | 8.3 h | 6 h | 15 µM | 672 µM·h | 8 h | 10.5 h | – |
| CCC(=O)Nc1ncnc2c1ncn2[C@@H]1O[C@H](CO)C[C@H]1O | 59.9 µM·h | 120 µM | 4.4 h | 3 h | 14.1 µM | 356 µM·h | 5 h | – | 7.5 h |
| CCCCCCCCCCCCCCCCCC(=O)Nc1ncnc2c1ncn2[C@@H]1O[C@H](CO)C[C@H]1O | 3.7 µM·h | 22.1 µM | 8.6 h | 8 h | 2.2 µM | 32.5 µM·h | 10 h | – | 10.8 h |
| CCCCCCCC(=O)Nc1ncnc2c1ncn2[C@@H]1O[C@H](CO)C[C@H]1O | 83.7 µM·h | 310 µM | 6.8 h | 5 h | 20.6 µM | 1310 µM·h | 7 h | – | 9.4 h |
| Nc1ncnc2c1ncn2[C@@H]1O[C@H](CO)C[C@H]1O [CORDYCEPIN] | 19.2 µM·h | 10.1 µM | 2.1 h | 1.5 h | 10.1 µM | 19.2 µM·h | 1.5 h | – | 2.1 h |
